Measurements as given in publication PMC7340344 (Journal of medicinal chemistry, 2020).
Where a name gives a salt, the structure may show the parent alone.

Tests used:
LSD1 = LSD1 (Homo sapiens, UniProt O60341); assay: Inhibition of LSD1; type: biochemical
HAT domain of human p300 = target: T1, HAT domain of human p300 (Homo sapiens, UniProt Q09472); assay: Inhibition of p300-HAT; type: biochemical; conditions: for inhibitory activity against p300 HAT (in words): tested up to 10 μM; for inhibition at 10 µM: read-out: % inhibition at 10 μM, compound at 10 μM; for activity reduction as compared to 12: ratio of p300 HAT IC50 to that of compound 12
T1 sequence (Q09472 1195-1673): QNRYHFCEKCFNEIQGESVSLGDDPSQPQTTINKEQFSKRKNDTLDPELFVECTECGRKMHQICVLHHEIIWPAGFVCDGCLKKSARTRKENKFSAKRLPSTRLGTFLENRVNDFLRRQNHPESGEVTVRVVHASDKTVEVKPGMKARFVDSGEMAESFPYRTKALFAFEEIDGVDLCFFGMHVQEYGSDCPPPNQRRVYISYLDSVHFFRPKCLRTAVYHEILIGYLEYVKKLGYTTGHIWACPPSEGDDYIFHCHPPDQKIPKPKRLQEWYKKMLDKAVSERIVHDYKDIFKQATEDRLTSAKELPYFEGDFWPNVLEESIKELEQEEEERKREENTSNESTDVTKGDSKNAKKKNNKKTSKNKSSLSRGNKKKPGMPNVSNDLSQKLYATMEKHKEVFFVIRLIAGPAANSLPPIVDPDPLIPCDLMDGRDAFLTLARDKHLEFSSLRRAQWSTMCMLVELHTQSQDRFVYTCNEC

p300 HAT and histone H4 = target: T2, p300 HAT and histone H4 (Homo sapiens, UniProt Q09472); assay: Alpha assay, binding between p300 HAT and histone H4 peptide
T2 sequence (Q09472 1287-1663 limits assumed): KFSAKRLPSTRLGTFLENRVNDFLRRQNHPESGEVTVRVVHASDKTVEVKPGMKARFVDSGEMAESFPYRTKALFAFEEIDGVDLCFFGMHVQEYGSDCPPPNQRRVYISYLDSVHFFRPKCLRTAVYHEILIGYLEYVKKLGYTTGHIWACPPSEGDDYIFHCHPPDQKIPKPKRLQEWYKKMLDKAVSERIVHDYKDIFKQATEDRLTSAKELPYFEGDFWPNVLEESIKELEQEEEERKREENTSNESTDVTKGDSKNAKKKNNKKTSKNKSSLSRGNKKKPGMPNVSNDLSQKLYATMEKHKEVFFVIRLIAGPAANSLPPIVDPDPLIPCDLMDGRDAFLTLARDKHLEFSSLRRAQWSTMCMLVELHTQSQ

Kasumi-1 leukemia cells = assay: Western blot of cellular histone acetylation; type: cell-based; conditions: Kasumi-1 cells, 12h, 5 and 10 μM
Outline: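 Kasumi-1 cells (10^6/well) were exposed to test compound at 0, 5 and 10 μM for 12 h. Total histones were extracted by kit, and 2 μg per lane were separated by SDS-PAGE and transferred to PVDF. Blots were probed with antibodies to H3K9Ac, H3K18Ac, H3K27Ac and total H3, then with an anti-rabbit IgG secondary.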

Compound | inhibitory activity against p300 HAT (in words) (HAT domain of human p300) | also measured
CC(C)(C)c1ccc(-c2cc(C(=O)NCC3CCNCC3)sc2-c2ccc(C(C)(C)C)cc2)cc1 [Compound 1, 4,5-bis(4-(tert-Butyl)phenyl)-N-(piperidin-4-ylmethyl)thiophene-2-carboxamide hydrochloride] | – | inhibition of LSD1 activity at 50 μM (LSD1): did not significantly inhibit
CC(C)(C)c1ccc(-c2sc(C(=O)NCC3CCNCC3)cc2-c2ccc(CN3CCNCC3)cc2)cc1 [Compound 7, 5-(4-(tert-Butyl)phenyl)-4-(4-(piperazin-1-ylmethyl)phenyl)-N-(piperidin-4-ylmethyl)thiophene-2-carboxamide hydrochloride] | almost inactive | –
CC(C)(C)c1ccc(-c2sc(C(=O)NCC3CCNCC3)cc2-c2ccoc2)cc1 [Compound 8, 5-(4-(tert-Butyl)phenyl)-4-(furan-3-yl)-N-(piperidin-4-ylmethyl)thiophene-2-carboxamide hydrochloride] | – | inhibition at 10 µM (HAT domain of human p300): ~30%
CC(C)(C)c1ccc(-c2sc(C(=O)NCC3CCNCC3)cc2-c2cccnc2)cc1 [Compound 9, 5-(4-(tert-Butyl)phenyl)-N-(piperidin-4-ylmethyl)-4-(pyridin-3-yl)thiophene-2-carboxamide hydrochloride] | – | inhibition at 10 µM (HAT domain of human p300): ~30%
COc1ccc(-c2ccc(-c3cc(CNCC4CCNCC4)sc3-c3ccc(-c4ccc(OC)cc4)cc3)cc2)cc1 [Compound 10, 1-(4,5-bis(4’-Methoxy-[1,1’-biphenyl]-4-yl)thiophen-2-yl)-N-(piperidin-4-ylmethyl)methanamine hydrochloride] | – | activity reduction as compared to 3 (HAT domain of human p300; removal of the carbonyl group): ~ 50%
CC(C)(C)c1ccc(-c2cc(COCC3CCNCC3)sc2-c2ccc(C(C)(C)C)cc2)cc1 [Compound 13, 4-(((4,5-bis(4-(tert-Butyl)phenyl)thiophen-2-yl)methoxy)methyl)piperidine hydrochloride] | complete loss of inhibitory activity | –
CC(C)(C)c1ccc(-c2cc(CNC3CCNCC3)sc2-c2ccc(C(C)(C)C)cc2)cc1 [Compound 14, N-((4,5-bis(4-(tert-Butyl)phenyl)thiophen-2-yl)methyl)piperidin-4-amine hydrochloride] | – | activity reduction as compared to 12 (HAT domain of human p300): ~ 8 fold
CC(C)(C)c1ccc(-c2cc(CNCCC3CCNCC3)sc2-c2ccc(C(C)(C)C)cc2)cc1 [Compound 15, N-((4,5-bis(4-(tert-Butyl)phenyl)thiophen-2-yl)methyl)-2-(piperidin-4-yl)ethanamine hydrochloride] | – | activity reduction as compared to 12 (HAT domain of human p300): ~3 fold
CC(C)(C)c1ccc(-c2cc(CN3CCNCC3)sc2-c2ccc(C(C)(C)C)cc2)cc1 [Compound 18, 1-((4,5-bis(4-(tert-Butyl)phenyl)thiophen-2-yl)methyl)piperazine hydrochloride] | Loss of activity | –
CC(C)(C)c1ccc(-c2cc(CN3CCOCC3)sc2-c2ccc(C(C)(C)C)cc2)cc1 [Compound 19, 4-((4,5-bis(4-(tert-Butyl)phenyl)thiophen-2-yl)methyl)morpholine hydrochloride] | Loss of activity | –
CCCCc1ccc(-c2cc(CNCC3CCNCC3)sc2-c2ccc(CCCC)cc2)cc1 [Compound 23, 1-(4,5-bis(4-Butylphenyl)thiophen-2-yl)-N-(piperidin-4-ylmethyl)methanamine hydrochloride] | Loss of activity | –
CC(C)(C)c1ccc(-c2cc(CNCC3CCNCC3)sc2-c2ccc(CN)cc2)cc1 [Compound 26, 1-(5-(4-(Aminomethyl)phenyl)-4-(4-(tert-butyl)phenyl)thiophen-2-yl)-N-(piperidin-4-ylmethyl)methanamine hydrochloride] | – | activity reduction as compared to 12 (HAT domain of human p300): ~ 3 fold
CC(C)(C)c1ccc(-c2sc(CNCC3CCNCC3)cc2-c2ccc(CN)cc2)cc1 [Compound 27, 1-(4-(4-(Aminomethyl)phenyl)-5-(4-(tert-butyl)phenyl)thiophen-2-yl)-N-(piperidin-4-ylmethyl)-methanamine hydrochloride] | major activity loss | –
NCc1ccc(-c2cc(CNCC3CCNCC3)sc2-c2ccc(CN)cc2)cc1 [Compound 28, ((5-(((Piperidin-4-ylmethyl)amino)methyl)thiophene-2,3-diyl)bis(4,1-phenylene))dimethanamine hydrochloride] | inactive | effect on binding between p300 HAT and histone H4 (in words) (p300 HAT and histone H4): not interfered; cellular acetylation of histone H3K9, H3K18 and H3K27 (Kasumi-1 leukemia cells): no significant activity
OCc1ccc(-c2cc(CNCC3CCNCC3)sc2-c2ccc(CO)cc2)cc1 [Compound 29, ((5-(((Piperidin-4-ylmethyl)amino)methyl)thiophene-2,3-diyl)bis(4,1-phenylene))dimethanol hydrochloride] | weak inhibitor | –
c1cc(-c2cc(CNCC3CCNCC3)sc2-c2ccoc2)co1 [Compound 30, 1-(4,5-di(Furan-3-yl)thiophen-2-yl)-N-(piperidin-4-ylmethyl)methanamine hydrochloride] | very low activity | –
COc1ccc(-c2cc(CNCC3CCNCC3)sc2-c2ccc(OC)c(OC)c2)cc1OC [Compound 31, 1-(4,5-bis(3,4-Dimethoxyphenyl)thiophen-2-yl)-N-(piperidin-4-ylmethyl)methanamine hydrochloride] | Lack of inhibition | –
c1ccc(-c2cccc(-c3cc(CNCC4CCNCC4)sc3-c3cccc(-c4ccccc4)c3)c2)cc1 [Compound 32, 1-(4,5-di([1,1’-Biphenyl]-3-yl)thiophen-2-yl)-N-(piperidin-4-ylmethyl)methanamine hydrochloride] | Lack of inhibition | –
CC(C)(C)c1ccc(-c2sc(CNCC3CCNCC3)c(Br)c2-c2ccc(C(C)(C)C)cc2)cc1 [Compound 33, 1-(3-Bromo-4,5-bis(4-(tert-butyl)phenyl)thiophen-2-yl)-N-(piperidin-4-ylmethyl)methanamine hydrochloride] | – | activity reduction as compared to 12 (HAT domain of human p300): ~ 3 fold
CC(C)(C)c1ccc(-c2cc(CNCC3CCNCC3)oc2-c2ccc(C(C)(C)C)cc2)cc1 [Compound 34, 1-(4,5-bis(4-(tert-Butyl)phenyl)furan-2-yl)-N-(piperidin-4-ylmethyl)methanamine hydrochloride] | – | IC50 (HAT domain of human p300): 4.9 µM
c1cc(-c2ccc(-c3cc(CNCC4CCNCC4)oc3-c3ccc(-c4ccoc4)cc3)cc2)co1 [Compound 35, 1-(4,5-bis(4-(Furan-3-yl)phenyl)furan-2-yl)-N-(piperidin-4-ylmethyl)methanamine hydrochloride] | – | IC50 (HAT domain of human p300): 3 µM
CC(C)(C)c1ccc(-c2nc(CNCC3CCNCC3)sc2-c2ccc(C(C)(C)C)cc2)cc1 [Compound 37, 1-(4,5-bis(4-(tert-Butyl)phenyl)thiazol-2-yl)-N-(piperidin-4-ylmethyl)methanamine hydrochloride] | – | activity reduction as compared to 12 (HAT domain of human p300): more than 13 fold
CC(C)(C)c1ccc(-c2csc(CNCC3CCNCC3)n2)cc1 [Compound 38, 1-(4-(4-(tert-Butyl)phenyl)thiazol-2-yl)-N-(piperidin-4-ylmethyl)methanamine hydrochloride] | Loss of activity | –
CC(C)(C)c1ccc(-c2csc(C(=O)NCC3CCNCC3)n2)cc1 [Compound 39, 4-(4-(tert-Butyl)phenyl)-N-(piperidin-4-ylmethyl)thiazole-2-carboxamide hydrochloride] | Loss of activity | –
N-((5,6-bis(4-(Furan-3-yl)phenyl)pyrazin-2-yl)methyl)piperidin-4-amine hydrochloride [Compound 40] | significantly less active than its thiophene analog 11 | –
